MrgX1 PAM = positive allosteric modulators of MrgX1, primary screen, HEK293 cells, Fluo-4 calcium flux | Mas-related G-protein coupled receptor member X1 (Homo sapiens), Q96LB2 | FDSS; hits give high values | B-score at 10 µM | 310,000 compounds, 0.63% hits | AID 588675, 2011;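 active = plate-corrected calcium response at least 3 library SD above typical, normal starting fluorescence, not activating the receptor alone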;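 also: compound read alongside a low EC10 to EC30 dose of BAM8-22 agonist; peak minus trough fluorescence over baseline measured at the second addition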
MrgX1 antagonist = antagonists of human MrgX1 receptor, primary screen, HEK293 cells, Fluo-4 calcium flux; BAM8-22 antagonism; hits give low values; 310,000 compounds, 1.3% hits; Mas-related G-protein coupled receptor member X1 (Homo sapiens), Q96LB2; B-score at 10 µM;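 active = calcium-response B-score plate-corrected more than 3 library SD below zero, starting fluorescence within 5 deviations, no agonist response on first addition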;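 also: peak minus trough fluorescence over baseline after final BAM8-22 challenge near maximal dose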
MrgX1 agonist = agonists of human MrgX1 receptor, primary screen, HEK293 cells, Fluo-4 calcium flux; 310,000 compounds, 0.44% hits; B-score at 10 µM; AID 588627, 2011; Fluo-4 calcium fluorescence, agonist mode; hits give high values;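 active = calcium response B-score plate-corrected fluorescence ratio at least 3 library SD, with starting fluorescence B-score inside 5 SD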
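times = overnight plating, then 30 min 37 °C plus 30 min room-temperature dye loading | assay system = stable human MrgX1 HEK293 cell line | input = fifteen thousand cells per well | signal = kinetic calcium dye fluorescence, Fluo-4 NW | dosing = compound delivered in addition one of three | read-out = B-scored fluorescence response ratio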
RGS4 inh = RGS4 inhibitors, primary screen, cell-based, HEK293 M3R inducible RGS4, calcium flux; B-score at 10 µM; Fluo-4 calcium flux; hits give high values; triggered by carbachol at its EC20; 310,000 compounds, 0.45% hits;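 active = B-score, a plate-corrected calcium signal, over three deviations above library mean, with baseline fluorescence within five deviations of library mean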;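 also: RGS4 expression induced by doxycycline in cells with stable M3 receptor; B-score is computed from the integrated fluorescence ratio over baseline after carbachol; higher B-score means a larger calcium signal and so more RGS4 inhibition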
Target sequence (P49798 whole entry, looked up): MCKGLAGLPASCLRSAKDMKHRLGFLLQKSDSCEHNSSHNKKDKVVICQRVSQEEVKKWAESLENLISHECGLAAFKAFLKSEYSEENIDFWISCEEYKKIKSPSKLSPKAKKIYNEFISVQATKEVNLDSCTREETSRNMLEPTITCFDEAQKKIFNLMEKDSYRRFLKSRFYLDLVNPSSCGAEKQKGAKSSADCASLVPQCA
RGS4 pot = RGS4 potentiators or activators, primary screen, cell-based, HEK293 M3R inducible RGS4, calcium flux; carbachol calcium flux Fluo4; hits give low values; B-score at 10 µM; 310,000 compounds, 0.92% hits; AID 463111, 2010;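 active = B-score of the integrated calcium signal more than 4 SD below the library mean, with starting fluorescence not abnormally high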;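 also: negative B-score means reduced calcium response which marks RGS4 activation or potentiation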
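System: HEK293 FlpIn-TREx cells, stable M3R, doxycycline-inducible RGS4. Timing: overnight RGS4 induction, 30 min dye load 37 °C, 20 min compound RT. Also added: carbachol, ECmax concentration. Measured by: Fluo4 fluorescence kinetic imaging of calcium. Evaluation: integrated calcium ratio converted to B score.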
Of the large screens only hits and unclear results are named; the others gave an inactive call. The list is not random: actives were taken first. Their share in the collection is about 3.5%.

Cc1ccc(CNC(=S)Nc2ccc(NS(=O)(=O)c3ccc(C)cc3)cc2)cc1	none
Cc1c(NC(=O)C2CCCN(S(=O)(=O)c3cnc[nH]3)C2)c(=O)n(-c2ccccc2)n1C (configuration not stated)	MrgX1 antagonist -7.27
CCN(Cc1ccccc1)S(=O)(=O)c1ccc(C(=O)N(CCCN(C)C)c2nc3c(C)c(C)ccc3s2)cc1	MrgX1 antagonist -6.7
CC1(C)Cc2c(sc3c2c(=N)n(Cc2ccco2)c(=O)n3Cc2ccc(F)cc2)CO1	MrgX1 antagonist -4.6 (no result: RGS4 inh, RGS4 pot)
CCN1/C(=C/c2sc(-c3ccccc3C)c[n+]2C)Sc2ccccc21	RGS4 pot -7.4 (no result: MrgX1 PAM, MrgX1 antagonist, MrgX1 agonist)
S=C(Nc1ccc(N2CCOCC2)cc1)Nc1ccc2nc(-c3ccco3)c(-c3ccco3)nc2c1	RGS4 pot -7
CC1CCN(c2nc(CN3CCCCC3)nc3scc(-c4ccccc4)c23)CC1	RGS4 pot -7.4
Cc1ccc(C(C)C)c(OCC(=O)NCC(c2cccs2)N2CCOCC2)c1 (configuration not stated)	MrgX1 agonist 28
CC(Oc1ccc(Cl)cc1Cl)C(=O)NNC(=O)c1ccncc1 (configuration not stated)	none
O=c1c(Cl)c2oc3ccccc3nc-2c2ccccc12	MrgX1 antagonist -5.7
C(=N/Nc1nc(-c2ccccc2)cc(-c2ccccc2)n1)/c1cccnc1	RGS4 pot -7.1
Cc1ccc(C2(C)NC(=O)N(CC(=O)NNC(=O)c3ccoc3C)C2=O)cc1 (configuration not stated)	none
CC(C)(C)C(=O)Nc1cccc(OC(F)(F)C(F)Cl)c1 (configuration not stated)	none
CC(C)=NOc1nc(N2CCOCC2)nc(N2CCOCC2)n1	none
S=C1N(c2ccccc2)C(c2ccc(Cl)cc2)N2CCCN12 (configuration not stated)	RGS4 pot -7.24
O=S(=O)(NNc1ccc(F)cc1F)c1cccc(Cl)c1	none
COc1ccc(CC(=O)Nc2ccccc2-c2ccccc2)cc1OC	none
O=C(N/N=C\c1cc([N+](=O)[O-])ccc1N1CCOCC1)c1ccccn1	MrgX1 antagonist -4.5
CCOc1ccc(CN(C)C(=O)CNC(=O)c2ccc3ccccc3c2)cc1OC	none
COc1cccc(/C=N/Nc2snc(SC)c2C#N)c1O	MrgX1 antagonist -5.4
O=C(/C=C/c1ccccc1Cl)c1cccnc1	MrgX1 agonist 28
CN1CCCCC1CCN1c2ccccc2Sc2ccc(S(C)=O)cc21 (configuration not stated)	RGS4 pot -7.3
Cc1nn(CCOc2ccccc2)c(=O)n1-c1ccc(Cl)cc1	MrgX1 PAM 11
Cn1c(C(=O)Nc2ccc3c(c2)OCCO3)cc2c(=O)n(C)c3ccccc3c21	RGS4 pot -7.2
COCCn1c(C)cc(C(=O)CSc2nc3nc(C)cc(C)n3n2)c1C	none
COc1cc(NC(=O)COC(=O)CCOc2ccc(C)cc2)cc(OC)c1	none
CC(=O)N1c2c(cc(Br)cc2S(=O)(=O)N2CCN(c3ccccc3F)CC2)CC1C (configuration not stated)	MrgX1 antagonist -7.8
CC(C)(C)C1CCc2c(C(=O)N/N=C/c3cccs3)csc2C1 (configuration not stated)	none
C/C(Cl)=C/CSc1nn2c(=O)c3ccccc3nc2s1	MrgX1 PAM 7.8
CCOC(=O)C1CCN(C(=O)C2CCN(c3nc4ccc(OC)cc4s3)CC2)CC1	MrgX1 antagonist -5.5
Cc1ccc(C(=O)COC(=O)C2CC3CCCC(C2)C3=O)cc1[N+](=O)[O-] (configuration not stated)	MrgX1 antagonist -5.6
COCCNC(=O)c1cccc(OC2CCN(Cc3ccccc3OCCO)CC2)c1	none
CC(C)c1csc(CN2CCC(N3CCC(C(=O)N4CCOCC4)CC3)CC2)n1	none
CC(C)(C)N1C(=O)c2ccc(C(=O)Nc3ccc(O)cc3)cc2C1=O	none
CCOC(=O)c1c(CC(C)C)csc1N	none
CCOc1ccc(-c2c(C(=O)N/N=C/C3CC=CCC3)nnn2-c2nonc2N)cc1 (configuration not stated)	none
COc1ccc2cc(OCC(=O)NNC(=O)Nc3ccc(C(C)=O)cc3)ccc2c1	none
CCn1c(SCC(=O)N2c3ccccc3CCc3ccccc32)nc2c1c(=O)n(C)c(=O)n2C	none
CCOc1ccc(N(CC)C(=O)Cc2c(C(=O)O)n(C)c3ccccc23)cc1	none
Oc1c(Cl)cc(Cl)cc1CNn1cnnc1	none
CN(CCCC(=O)O)c1ccc(N=Nc2ccc([N+](=O)[O-])cc2)cc1	none
